Measurements reported in ChEMBL document CHEMBL4715911, “Quest for a potent antimalarial drug lead: Synthesis and evaluation of 6,7-dimethoxyquinazoline-2,4-diamines” (Bioorg Med Chem, 2021).

Tests used:
[1] = test system: Plasmodium berghei; test: Antimalarial activity against Plasmodium berghei NK65 infected in po dosed ICR mouse assessed as increase in mean survival days for administered for 4 days; assay type: functional, organism-based; details: dose 50-100 mg/kg, time 4.0 day
In short: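 Female ICR mice (25–27 g) infected via tail vein with 2×10^7 P. berghei NK65 parasitized RBC. Oral dosing in 0.5% methyl cellulose at 4 h post-infection, then days 1–3. Survival days recorded and mean survival days compared with vehicle controls. Student's t-test and Kaplan-Meier analysis applied. Mice without parasitemia at day 30 counted as cured.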

[2] = test system: Plasmodium falciparum; test: Antimalarial activity against Plasmodium falciparum NF54 assessed as inhibition of parasite growth incubated for 48 hrs by [3H]hypoxanthine incorporation assay based liquid scintillation counting method; assay type: functional, organism-based
In short: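 ³H-hypoxanthine incorporation against erythrocytic P. falciparum NF54 (drug-sensitive). Culture in hypoxanthine-free RPMI 1640 with HEPES, NaHCO3, neomycin and Albumax, on human A+ red cells at 2.5% hematocrit, 0.3% parasitemia. Eleven 3-fold dilutions spanning 100 to 0.002 µg/mL. 37 °C in 4% CO2/3% O2/93% N2. Label (0.5 µCi) added after 48 h, then a further 24 h. Scintillation counting. IC50 from 4-parameter logistic fit, average of two independent determinations.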

[3] = test system: L6; test: Cytotoxicity against rat L6 cells assessed as reduction in cell viability incubated for 70 hrs by resazurin dye based fluorescence assay; details: L6, 70 h
In short: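 L6 rat skeletal myoblasts seeded at 4000 cells/well in RPMI 1640 with 1% L-glutamine and 10% FBS. Eleven 3-fold drug dilutions (100 to 0.002 µg/mL) added 24 h after seeding, then 70 h incubation. Resazurin added for 2 h. Fluorescence read at ex 536/em 588 nm. IC50 from 4-parameter logistic fit, average of two independent determinations.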

[4] = Selectivity index, ratio of IC50 for cytotoxicity against rat L6 cells to IC50 for antimalarial activity against Plasmodium falciparum NF54; assay type: toxicity, cell-based; details: read-out: Ratio IC50
In short: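 SI calculated as L6 cytotoxicity IC50 divided by P. falciparum NF54 IC50, both measured in parallel in vitro assays.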

[5] = test system: Plasmodium berghei; test: Antimalarial activity against Plasmodium berghei NK65 infected in ICR mouse assessed as reduction in parasitemia at 58.4 mg/kg, po qd for 4 days by Diff-Quik staining based microscopic method (reference value: 0%); assay type: functional; details: 96 h, time 4 day
[6] = test system: Plasmodium berghei; test: Antimalarial activity against Plasmodium berghei NK65 infected in ICR mouse assessed as animal mean survival days at 58.4 mg/kg, po qd for 4 days (reference value: 6.2 day); assay type: functional; details: time 4 day
[7] = test system: Plasmodium berghei; test: Antimalarial activity against Plasmodium berghei NK65 infected in ICR mouse assessed as reduction in parasitemia at 63.7 mg/kg, po qd for 4 days by Diff-Quik staining based microscopic method (reference value: 0%); assay type: functional; details: 96 h, time 4 day
[8] = test system: Plasmodium berghei; test: Antimalarial activity against Plasmodium berghei NK65 infected in ICR mouse assessed as animal mean survival days at 63.7 mg/kg, po qd for 4 days (reference value: 6.2 day); assay type: functional; details: time 4 day
[9] = test system: Plasmodium berghei; test: Antimalarial activity against Plasmodium berghei NK65 infected in ICR mouse assessed as parasitemia at 50 mg/kg, po qd for 4 days by Diff-Quik staining based microscopic method (reference value: 28.4 +/- 10.2%); assay type: functional; details: time 4 day
[10] = test system: Plasmodium berghei; test: Antimalarial activity against Plasmodium berghei NK65 infected in ICR mouse assessed as reduction in parasitemia at 50 mg/kg, po qd for 4 days by Diff-Quik staining based microscopic method (reference value: 0%); assay type: functional; details: 96 h, time 4 day
[11] = test system: Plasmodium berghei; test: Antimalarial activity against Plasmodium berghei NK65 infected in ICR mouse assessed as animal mean survival days at 50 mg/kg, po qd for 4 days (reference value: 6.2 +/- 0.5 day); assay type: functional; details: time 4 day
[12] = test system: Plasmodium berghei; test: Antimalarial activity against Plasmodium berghei NK65 infected in ICR mouse assessed as reduction in parasitemia at 58.2 mg/kg, po qd for 4 days by Diff-Quik staining based microscopic method (reference value: 0%); assay type: functional; details: 96 h, time 4 day
[13] = test system: Plasmodium berghei; test: Antimalarial activity against Plasmodium berghei NK65 infected in ICR mouse assessed as animal mean survival days at 58.2 mg/kg, po qd for 4 days (reference value: 6.2 +/-0.5 day); assay type: functional; details: time 4 day
[14] = test system: Plasmodium berghei; test: Antimalarial activity against Plasmodium berghei NK65 infected in ICR mouse assessed as reduction in parasitemia at 66.3 mg/kg, po qd for 4 days by Diff-Quik staining based microscopic method (reference value: 0%); assay type: functional; details: 96 h, time 4 day
[15] = test system: Plasmodium berghei; test: Antimalarial activity against Plasmodium berghei NK65 infected in ICR mouse assessed as animal mean survival days at 66.3 mg/kg, po qd for 4 days (reference value: 6.2 day); assay type: functional; details: time 4 day
[16] = test system: Plasmodium berghei; test: Antimalarial activity against Plasmodium berghei NK65 infected in ICR mouse assessed as reduction in parasitemia at 59 mg/kg, po qd for 4 days by Diff-Quik staining based microscopic method (reference value: 0%); assay type: functional; details: 96 h, time 4 day
[17] = test system: Plasmodium berghei; test: Antimalarial activity against Plasmodium berghei NK65 infected in ICR mouse assessed as animal mean survival days at 59 mg/kg, po qd for 4 days (reference value: 6.2 day); assay type: functional; details: time 4 day
[18] = test system: Plasmodium berghei; test: Antimalarial activity against Plasmodium berghei NK65 infected in ICR mouse assessed as reduction in parasitemia at 57 mg/kg, po qd for 4 days by Diff-Quik staining based microscopic method (reference value: 0%); assay type: functional; details: 96 h, time 4 day
[19] = test system: Plasmodium berghei; test: Antimalarial activity against Plasmodium berghei NK65 infected in ICR mouse assessed as animal mean survival days at 57 mg/kg, po qd for 4 days (reference value: 6.2 day); assay type: functional; details: time 4 day

SMILES	IC50 [2] [µM]	IC50 [3] [µM]	selectivity ratio [4]	further results
COc1cc2nc(N3CCCC3)nc(NC(C)c3ccccc3)c2cc1OC (stereo not drawn) [listing 1 of 2 here]				Activity [1]: Dose dependent effect
CCCCNc1nc(Nc2cccnc2)nc2cc(OC)c(OC)cc12	0.0254	150	5900	
CCCCNc1nc(NCCCC)c2ccccc2n1	0.121	3.01	25.6	
CCNc1nc(Nc2ccncc2)nc2cc(OC)c(OC)cc12.Cl				inhibition in vivo at 58.4 mg/kg [5]: 1%; MSD [6]: 7 days
CCCCNc1nc(NCc2cccnc2)nc2cc(OC)c(OC)cc12	0.00217	11.1	5120	
CCCCNc1nc(NCCCC)c2cc(OC)c(OC)cc2n1	0.0021	3.67	1750	
COc1cc2nc(Nc3ccncc3)nc(Nc3ccccc3C)c2cc1OC	0.049	213	4350	
CCCCCCCCNc1nc(Nc2ccncc2)nc2cc(OC)c(OC)cc12	0.0073	1.76	241	
COc1cc2nc(N3CCCC3)nc(NCc3ccccc3)c2cc1OC	0.00549	9.49	1900	
COc1cc2nc(N3CCCC3)nc(NC(C)C)c2cc1OC		12.5	3430	
CCNc1nc(Nc2ccncc2)nc2cc(OC)c(OC)cc12	0.00307	55.1	17900	
COc1cc2nc(Nc3ccncc3)nc(NC(C)c3ccccc3)c2cc1OC.Cl.Cl (stereo not drawn)				inhibition in vivo at 63.7 mg/kg [7]: 6.6%; MSD [8]: 8.3 days
COc1cc2nc(N3CCCC3)nc(Nc3ccccc3C)c2cc1OC	0.0329	8.46	257	Activity [9]: 23.4%; inhibition in vivo at 50 mg/kg [10]: 26.8%; MSD [11]: 6.8 days
COc1cc2nc(Nc3cccnc3)nc(Nc3ccccc3C)c2cc1OC	0.0206	170	8250	
CCCCNc1nc(NCc2ccncc2)nc2cc(OC)c(OC)cc12	0.00816	11	1360	
CCNc1nc(OC)nc2cc(OC)c(OC)cc12	34.8	67.3	1.9	
CCC(CC)Nc1nc(Nc2cccnc2)nc2cc(OC)c(OC)cc12	0.019	155	8190	
CCCCNc1nc(NCCCOCC)nc2cc(OC)c(OC)cc12	0.0276	4.46	161	
COc1cc2nc(Nc3ccncc3)nc(NC(C)C)c2cc1OC.Cl.Cl				inhibition in vivo at 58.2 mg/kg [12]: 39.5%; MSD [13]: 8.3 days
CCNc1nc(NCCc2ccccc2)nc2cc(OC)c(OC)cc12	0.017	1.68	99	
COc1cc2nc(Nc3ccncc3)nc(Nc3ccccc3C(F)(F)F)c2cc1OC	0.0226	138	6100	
COc1cc2nc(N3CCCC3)nc(NC(C)c3ccccc3)c2cc1OC (stereo not drawn) [listing 2 of 2 here]	0.01	4.81	481	Activity [9]: 2.5%; inhibition in vivo at 50 mg/kg [10]: 90.4%; MSD [11]: 19.8 days
CCCCNc1nc(NCC)c2cc(OC)c(OC)cc2n1	0.023	5.29	230	
COc1cc2nc(N3CCCC3)nc(NC(C)CCc3ccccc3)c2cc1OC (stereo not drawn)	0.0073	4.48	613	
CCNc1nc(Nc2cccnc2)nc2cc(OC)c(OC)cc12	0.00614	112	18200	

SMILES	IC50 [2] [µM]	IC50 [3] [µM]	selectivity ratio [4]	further results
COc1cc2nc(Nc3ccncc3)nc(NC(C)C)c2cc1OC	0.0029	81.4	28000	
COc1cc2nc(Nc3ccncc3)nc(NCc3ccncc3)c2cc1OC.Cl.Cl				inhibition in vivo at 66.3 mg/kg [14]: 29.4%; MSD [15]: 7.7 days
CCCCNc1ncnc2cc(OC)c(OC)cc12	4.71	73.6	15.6	
COc1cc2nc(N3CCCC3)nc(N)c2cc1OC	1.66	28.2	17	
COc1cc2nc(Nc3ccncc3)nc(NCc3ccncc3)c2cc1OC	0.0309	138	4470	
COc1cc2nc(N3CCCC3)nc(N3CCCC3)c2cc1OC	1.04	3.96	3.8	
COc1cc2nc(N3CCCC3)nc(NCc3cccnc3)c2cc1OC.Cl				inhibition in vivo at 59 mg/kg [16]: 80.3%; MSD [17]: 8 days
CCC(C)Nc1nc(Nc2ccncc2)nc2cc(OC)c(OC)cc12 (stereo not drawn)	0.00283	47.7	16800	
CCCCCCCCNc1nc(N2CCCC2)nc2cc(OC)c(OC)cc12	0.0014	1.48	1060	
COc1cc2nc(N3CCC(C(N)=O)CC3)nc(NCc3ccccc3)c2cc1OC	0.18	4.98	27.7	
CCC(CC)Nc1nc(Nc2ccncc2)nc2cc(OC)c(OC)cc12	0.0518	110	2130	
COc1cc2nc(Nc3cccnc3)nc(NC(C)C)c2cc1OC	0.0147	249	16900	
CCCCNc1nc(NC(C)C)c2cc(OC)c(OC)cc2n1	0.00314	5.31	1690	
CCNc1nc(NCc2ccccc2)nc2cc(OC)c(OC)cc12	0.0148	5.44	367	
CCCCNc1nc(NCc2ccccn2)nc2cc(OC)c(OC)cc12	0.0109	10.6	1000	
COc1cc2nc(Nc3ccncc3)nc(NCc3cccnc3)c2cc1OC.Cl.Cl				inhibition in vivo at 66.3 mg/kg [14]: 27.1%; MSD [15]: 8.7 days
CCCCCCCCNc1nc(N2CCCC2)nc2cc(OC)c(OC)cc12.Cl				inhibition in vivo at 57 mg/kg [18]: 48.8%; MSD [19]: 6.7 days
CCCCNc1nc(N2CCCC2)nc2cc(OC)c(OC)cc12	0.0018	61.8		Activity [9]: 10.8%; inhibition in vivo at 50 mg/kg [10]: 60%; MSD [11]: 6.6 days
CCCCNc1nc(Nc2ccncc2)nc2cc(OC)c(OC)cc12	0.00567	105		
CCNc1nc(Cl)nc2cc(OC)c(OC)cc12	15.8	52.6	3.33	
COc1cc2nc(Nc3ccncc3)nc(NC(C)c3ccccc3)c2cc1OC (stereo not drawn)	0.0004	62.7	156000	
CCCCCCCCNc1nc(Nc2ccncc2)nc2cc(OC)c(OC)cc12.Cl				inhibition in vivo at 58.4 mg/kg [5]: 54.8%; MSD [6]: 7.3 days
COc1cc2nc(Nc3ccncc3)nc(NCc3cccnc3)c2cc1OC	0.0128	138	10700	
COc1cc2nc(N3CCCC3)nc(NCc3cccnc3)c2cc1OC	0.0136	27.3	2000	
